Measurements: ChEMBL document CHEMBL1772938, “Optimization of 3-(phenylthio)quinolinium compounds against opportunistic fungal pathogens” (Eur J Med Chem, 2011)
Converted amounts (≈) assume the structure as drawn.

Key:
Candida albicans [1] = test: Antimicrobial activity against Candida albicans ATCC 90028 by CLSI method; assay type: functional
Method in brief: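 C. albicans inoculum was made to the 0.5 McFarland standard in Sabouraud dextrose broth or RPMI 1640. Samples came from DMSO stocks serially diluted in saline, in duplicate, starting at a final 20 μg/mL. Plates were read at OD 630 nm before and after incubation. IC50 came from the % growth versus concentration plot; MIC was the lowest concentration with no visible growth. Included: growth, solvent and blank controls, plus amphotericin B.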

Aspergillus fumigatus [2] = test: Antimicrobial activity against Aspergillus fumigatus ATCC 90906 by CLSI method; assay type: functional
Method in brief: (§1)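 Modified CLSI broth microdilution. DMSO stocks were serially diluted in saline and run in duplicate. Inoculum was set by the 0.5 McFarland standard in YM broth for MIC, or in RPMI-1640 + 5% Alamar Blue for IC50. The top final concentration was 20 μg/mL. Fluorescence (544ex/590em) was read before and after incubation. IC50 was taken from % growth versus concentration; MIC was read visually as no blue-to-pink change.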

Cryptococcus neoformans [3] = test: Antimicrobial activity against Cryptococcus neoformans ATCC 90113 by CLSI method; assay type: functional
Method in brief: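 C. neoformans in Sabouraud dextrose broth, inoculum per the 0.5 McFarland standard. Saline serial dilutions of DMSO samples were tested in duplicate, with a final top concentration of 20 μg/mL. OD 630 nm was read before and after incubation. IC50 was derived from % growth versus concentration. MIC was judged visually as the lowest concentration with no detectable growth. Amphotericin B served as the drug control.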

Cryptococcus neoformans [4] = test: Antimicrobial activity against Cryptococcus neoformans ATCC 90113 by alamar blue assay; assay type: functional, organism-based
Aspergillus fumigatus [5] = test: Antimicrobial activity against Aspergillus fumigatus ATCC 90906 by alamar blue assay; assay type: functional, organism-based; method in brief: as §1
[6] = Cytotoxicity against african green monkey Vero cells after 48 hrs by neutral red assay; assay type: cell-based; conditions: chlorocebus sabaeus, read-out: TC50
Method in brief: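 VERO kidney cells were seeded at 25,000 cells/well and incubated 24 h. Samples were added up to 10 μg/mL and incubated a further 48 h. Viable cells were counted by neutral red uptake. IC50 came from growth-inhibition dose curves. Doxorubicin was the positive control and DMSO the vehicle control.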

Candida albicans [7] = test: Antimicrobial activity against Candida albicans ATCC 90028 by alamar blue assay; assay type: functional, organism-based
Pichia kudriavzevii [8] = test: Antimicrobial activity against Candida krusei ATCC 6258 by alamar blue assay; assay type: functional, organism-based
Nakaseomyces glabratus [9] = test: Antimicrobial activity against Candida glabrata ATCC 90030 by alamar blue assay; assay type: functional, organism-based
[10] = Selectivity index, ratio of TC50 for african green monkey Vero cells to IC50 for Cryptococcus neoformans ATCC 90113; assay type: toxicity, cell-based; conditions: read-out: Selectivity Index
Nakaseomyces glabratus [11] = test: Antimicrobial activity against Candida glabrata ATCC 90030 by CLSI method; assay type: functional
Method in brief: (§2)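 Modified CLSI microdilution. DMSO samples were serially diluted in saline and tested in duplicate against inoculum adjusted by the 0.5 McFarland standard. The final test range started at 20 μg/mL. Plates were read before and after incubation. IC50 came from % growth versus concentration; MIC was the lowest concentration without visible growth. Growth, solvent, blank and amphotericin B controls were on each plate.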

Pichia kudriavzevii [12] = test: Antimicrobial activity against Candida krusei ATCC 6258 by CLSI method; assay type: functional; method in brief: as §2

SMILES | MFC (Candida albicans [1]) [µg/mL] | MIC (Candida albicans [1]) [µg/mL] | MFC (Aspergillus fumigatus [2]) [µg/mL] | MIC (Aspergillus fumigatus [2]) [µg/mL] | MFC (Cryptococcus neoformans [3]) [µg/mL] | MIC (Cryptococcus neoformans [3]) [µg/mL] | IC50 (Cryptococcus neoformans [4]) [µg/mL] | IC50 (Aspergillus fumigatus [5]) [µg/mL] | CC50 at 48 h [6] [µg/mL] | IC50 (Candida albicans [7]) [µg/mL] | IC50 (Pichia kudriavzevii [8]) [µg/mL] | IC50 (Nakaseomyces glabratus [9]) [µg/mL] | selectivity ratio [10] | MFC (Nakaseomyces glabratus [11]) [µg/mL] | MIC (Nakaseomyces glabratus [11]) [µg/mL] | MFC (Pichia kudriavzevii [12]) [µg/mL] | MIC (Pichia kudriavzevii [12]) [µg/mL]
[I-].c1ccc(CCCCC[n+]2cc(Sc3ccccc3)cc3ccccc32)cc1 | > 20 | 10 | > 20 | 1.3 | > 20 | 5 | – | – | – | – | – | – | – | – | – | – | –
Cc1cccc(Sc2cc3ccccc3[n+](CCCCCc3ccccc3)c2)c1.[I-] | > 20 | > 20 | > 20 | > 20 | 20 | 2.5 | 1.4 | 20 | 8.8 | > 20 | – | – | – | – | – | – | –
Brc1ccccc1Sc1cc2ccccc2[n+](CCCCCc2ccccc2)c1.[I-] | > 20 | 20 | > 20 | 2.5 | 20 | 5 | 3 | 1 | 10 | 10 | – | – | – | – | – | – | –
Cc1ccc(Sc2cc3ccccc3[n+](CCCCCC3CCCCC3)c2)cc1.[I-] | 5 | 2.5 | 5 | 5 | 1.3 | 0.3 | 0.2 | 2.7 | 2.8 | 1.3 | 0.5 | 5.5 | 14 | 10 | 10 | 1.3 | 0.6
FC(F)(F)c1ccc(Sc2cc3ccccc3[n+](CCCCCc3ccccc3)c2)cc1.[I-] | > 20 | 20 | > 20 | > 20 | 10 | 5 | 2.7 | 15 | 10 | 11 | – | – | – | – | – | – | –
Cc1cccc(Sc2cc3ccccc3[n+](CCCCCC3CCCCC3)c2)c1.[I-] | 5 | 2.5 | 5 | 5 | 0.4 | 0.3 | 0.2 | 3.5 | 3.7 | 1.4 | 0.4 | 5.5 | 19 | 10 | 10 | 1.3 | 0.6
COc1cccc(Sc2cc3ccccc3[n+](CCCCCc3ccccc3)c2)c1.[I-] | > 20 | > 20 | > 20 | 5 | > 20 | 20 | 10 | 3.5 | > 10 | > 20 | – | – | – | – | – | – | –
Cc1ccc(Sc2cc3ccccc3[n+](CCCCCc3ccccc3)c2)cc1.[I-] | > 20 | > 20 | > 20 | > 20 | 5 | 2.5 | 1.2 | 16 | 4.2 | > 20 | – | – | – | – | – | – | –
COc1ccc(Sc2cc3ccccc3[n+](CCCCCc3ccccc3)c2)cc1.[I-] | > 20 | > 20 | > 20 | 20 | < 20 | 20 | 15 | 4.5 | 10 | > 20 | – | – | – | – | – | – | –
Brc1ccccc1Sc1cc2ccccc2[n+](CCCCCC2CCCCC2)c1.[I-] | 2.5 | 2.5 | 20 | 2.5 | 1.3 | 0.6 | 0.3 | 2 | 9.7 | 1.4 | 0.3 | 3.2 | 32 | 10 | 5 | 1.3 | 0.6
Brc1cccc(Sc2cc3ccccc3[n+](CCCCCc3ccccc3)c2)c1.[I-] | > 20 | 20 | > 20 | 10 | 10 | 5 | 2 | 2.5 | > 10 | 10 | – | – | – | – | – | – | –
Fc1cccc(Sc2cc3ccccc3[n+](CCCCCC3CCCCC3)c2)c1.[I-] | 10 | 5 | 20 | 10 | 2.5 | 0.6 | 0.5 | 5.3 | 6.6 | 2.7 | 0.3 | 12 | 13 | 20 | 20 | 1.3 | 0.6
COc1ccccc1Sc1cc2ccccc2[n+](CCCCCc2ccccc2)c1.[I-] | > 20 | > 20 | > 20 | > 20 | > 20 | > 20 | 15 | 8 | 4.3 | > 20 | – | – | – | – | – | – | –
[I-].c1ccc(Sc2cc3ccccc3[n+](CCCCCC3CCCCC3)c2)cc1 | 10 | 5 | > 20 | 10 | 2.5 | 1.3 | – | – | 4.6 | – | – | 15 | 9.2 | 20 | 20 | 2.5 | 1.3
C[C@@H]1[C@H](O)[C@@H](C)/C=C/C=C/C=C/C=C/C=C/C=C/C=C/[C@H](O[C@@H]2O[C@H](C)[C@@H](O)[C@H](N)[C@@H]2O)C[C@@H]2O[C@](O)(C[C@@H](O)C[C@@H](O)[C@H](O)CC[C@@H](O)C[C@@H](O)CC(=O)O[C@H]1C)C[C@H](O)[C@H]2C(=O)O [AMPHOTERICIN B] | 1.3 (≈ 1.41 µM) | 1.3 (≈ 1.41 µM) | 5 (≈ 5.41 µM) | 1.3 (≈ 1.41 µM) | 5 (≈ 5.41 µM) | 1.3 (≈ 1.41 µM) | – | – | 6.5 (≈ 7.03 µM) | – | 0.9 (≈ 0.974 µM) | 0.6 (≈ 0.649 µM) | 14 | 2.5 (≈ 2.71 µM) | 1.3 (≈ 1.41 µM) | 2.5 (≈ 2.71 µM) | 2.5 (≈ 2.71 µM)
